We go through 19 compounds from publication PMC10245909 (bioRxiv, 2023).

Counter-ions that a name gives are not always drawn.

Data set [1] has as its system C. parvum. As to the kind of experiment: Initial screen of gut metabolites on C. parvum growth in HCT-8 cells. It is filed as cell-based, Cryptosporidium parvum. As to conditions: 24 hpi, metabolite at 1 mM (0.1 mM for bile acids/salts). A digest of the protocol:
(§1)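 Confluent HCT-8 cells (1.5 × 10^5/well, grown ~24 h) were infected with 5 × 10^5 bleached oocysts together with a single metabolite diluted in culture medium (1 mM or 0.1 mM) for 24 h. Parasite and host cell numbers are given as ratios to PBS control wells on the same plate. Each metabolite was run in triplicate across six separate experiments.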

The subject of data set [2] is C. parvum. As to the kind of experiment: C. parvum growth assay in HCT-8 cells. The settings on record: for EC50: HCT-8, 24 h; for Cp infection, treatment started 4 hpi: 4 – 24 hpi; for Cp growth, treatment 0 – 4 hpi only: first four hours of infection only. The class given is cell-based, Cryptosporidium parvum.
In the next data set the test system is AhR. The settings on record: cited from earlier work.
Data set [3] relates to C. parvum. As to the kind of experiment: Air-liquid interface. The settings on record: for time after washout to significant recovery in Cp growth: treated 48 h at EC50 concentration; for EC50 / EC90: Cryptosporidium parvum; for EC50: read-out: EC50 for Cp in ALI cultures; for EC90: read-out: EC90 for Cp in ALI cultures. It is filed as cell-based, Cryptosporidium parvum. Put shortly:
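ALI transwells were coated with 10% Matrigel and seeded with irradiated mouse 3T3 fibroblasts (8 × 10^4/transwell). Top medium was removed after 7 days, and 5 × 10^4 oocysts were added on top 3 days later. After ~4 h the tops were washed twice with DPBS and day-0 wells scraped. Test compound at three levels or 1% DMSO went in the bottom medium for ~48 h, then transwells moved to normal medium. Parasite genome eq. by DNA extraction, normalized to DMSO at each time point; six replicates (3 technical × 2 experiments).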

In data set [4] the test system is C. parvum. Kind of data set: Metabolite treatment of C. parvum-infected GKO mice. It is filed as in vivo, mouse.
Data set [5] relates to C. parvum. As to the kind of experiment: Antibody and EdU labeling of C. parvum life cycle stages in HCT-8 cells. The class given is cell-based, Cryptosporidium parvum. As to conditions: EC90 concentrations; for life cycle stage progression: first 24 hpi, EdU pulses.
The subject of another data set is Cp mitosome. As to the kind of experiment: Mitotracker CMXRos staining of C. parvum mitosome. The class given is cell-based, Cryptosporidium parvum. The settings on record: 2 x EC90 indole 1.76 mM, 7CNI 1 mM, CCCP 10 μM; 2 h or 24 h. A digest of the protocol:
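HCT-8 cells on coverslips were infected with 5 × 10^5 oocysts, washed twice with DPBS, and exposed in 1% DMSO medium either 22–24 hpi (2 h) or continuously to 24 hpi. MitoTracker Red CMXRos (50 nM final) was added 45 min before fixation at 24 hpi. Staining used 1E12 with Alexa Fluor 488 secondary plus Hoechst. Four replicates (2 technical × 2 experiments).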

For data set [6], the system named is HCT-8 cells. As to the kind of experiment: Host nuclei in growth assay with mitochondrial inhibitors. The settings on record: for host cell toxicity at Cp-inhibitory levels: HCT-8, 24 h, at EC50 levels. The class given is cell-based, human. A digest of the protocol:
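Confluent HCT-8 cells (1.5 × 10^5/well) were infected with 1 × 10^5 bleached oocysts and exposed ~24 h to test compounds, serially diluted 1:2 from 40 μM (final, 1% DMSO). Cells were fixed in 4% formaldehyde, permeabilized/blocked in 0.1% Triton-X/1% BSA, Hoechst-stained and counted, with values relative to the 1% DMSO control mean. Four replicates (2 technical × 2 experiments).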

The subject of data set [7] is AhR target genes AhRR and CYP1A1. As to conditions: HCT-8 AhR KO 1 and KO 2, VAF347 500 nM, 24 h.
Data set [8] relates to C. parvum. As to conditions: dietary supplementation, malnourished neonatal mice; cited from earlier work.
In data set [9] the test system is HCT-8 cells. Kind of data set: Host cell numbers in the initial metabolite screen. It is filed as cell-based, human. The settings on record: metabolite at 1 mM, 24 h. Put shortly: as §1
The subject of data set [10] is C. parvum. Kind of data set: C. parvum growth assay in HCT-8 AhR KO cell lines. The settings on record: HCT-8 AhR KO cells, 24 h, indole 1 mM, 4HI 1 mM. It is filed as cell-based, Cryptosporidium parvum.
Data set [11] concerns HCT-8 cells. Kind of data set: Seahorse metabolic assays. It is filed as cell-based, human. As to conditions: 18 h.
Data set [12] concerns C. parvum. The settings on record: neonatal mice, only when gut microflora present; cited from earlier work.
Setting [13] is: Cryptosporidium parvum, read-out: Cp EC50.
The mark [14] stands for this setting: Cryptosporidium parvum, HCT-8, read-out: EC90 for Cp, HCT-8 cells.
The mark [15] stands for this setting: indole 0.5-2 mM, 7CNI 0.25-1 mM.

As to `Oc1cccc2[nH]ccc12` [4-hydroxyindole], in the data set on C. parvum [1], the “effect on Cp growth (Cp numbers relative to PBS control)” value was “significantly inhibited”. Further, the EC50 (usually the concentration needed to bring the measured effect to its halfway point) in the data set with C. parvum [2] (setting [13]) worked out at 1260 µM.

Consider `Cc1cccc2[nH]ccc12` [4-methylindole], for which the “AhR signaling in vitro” value in the data set on AhR was “activate AhR signaling”.

In the case of `O=C(O)Cc1c[nH]c2ccc(O)cc12` [5-hydroxyindole-3-acetic acid], in the data set on C. parvum [1], the “effect on Cp growth (Cp numbers relative to PBS control)” value was “no effect”.

In the case of `Cc1ccc2cc[nH]c2c1` [6-methylindole], the “AhR signaling in vitro” value in the data set on AhR was “activate AhR signaling”.

With `N#Cc1cccc2cc[nH]c12` [7-cyanoindole], the “time after washout to significant recovery in Cp growth” value with C. parvum [3] (ALI) is 4 days. Besides, in the data set with C. parvum [3], the EC50 is 379 µM and the EC90 (usually the point of the concentration-response curve where the effect stands at 90%) came to 688 µM. Also, the survival rate entry with C. parvum [4] (50 mg/kg BID 7 days) is recorded as “did not significantly increase survival rate”. The “mean Cp oocysts per mg feces by 9 dpi” value in the data set with C. parvum [4] (50 mg/kg BID 7 days, after end of treatment) is given as “rebounded”. Besides, the “body weight vs vehicle- or indole-treated mice” value with C. parvum [4] (50 mg/kg BID, 5 and 7 dpi) is given as “weighed significantly more”. Further, in the data set with C. parvum [2] (setting [14]), the EC90 is 500 µM. For the same compound, in the data set with C. parvum [2] (EC90 concentrations), the “Cp infection, treatment started 4 hpi” value is recorded as “significantly inhibited Cp infection” and the “Cp growth, treatment 0 – 4 hpi only” value is given as “neither indole nor 7CNI inhibited Cp growth”. The “life cycle stage progression” value in the data set on C. parvum [5] was “delayed progression through sequential life cycle stages”.

Regarding `COc1cccc2cc[nH]c12` [7-methoxyindole], the “AhR signaling in vitro” value in the data set on AhR was “activate AhR signaling”.

As to `N#CC(C#N)=NNc1cccc(Cl)c1` [CCCP, carbonyl cyanide m-chlorophenyl hydrazone], the “Mitotracker staining of Cp mitosomes” value in the data set with Cp mitosome is listed as “decreases Mitotracker staining”. For the same compound, in the data set on HCT-8 cells [6] (HCT-8, 40 μM and 20 μM), the “host toxicity at high concentration” value is “observed host toxicity”. The “host cell toxicity at Cp-inhibitory levels” value in the data set on HCT-8 cells [6] is on record as “not due to host cell toxicity”.

Consider `FC(F)(F)c1ccc(Nc2nccc(-c3cccc(Cl)c3)n2)cc1` [VAF347], for which the “CYP1A1 gene expression in AhR KO lines” value in data set [7] is reported as “lost the ability to upregulate CYP1A1 gene expression”.

With `N=C(N)NCCC[C@H](N)C(=O)O` [arginine], the “severity of C. parvum infection” value with C. parvum [8] is on record as “decrease severity of C. parvum infection”.

For `C[C@H](CCC(=O)O)[C@H]1CC[C@H]2[C@@H]3CC[C@@H]4C[C@H](O)CC[C@]4(C)[C@H]3C[C@H](O)[C@]12C` [deoxycholate, sodium deoxycholate], the “effect on Cp growth (Cp numbers relative to PBS control)” value in the data set with C. parvum [1] was “significantly inhibited”.

In the case of `C[C@H](CCC(=O)O)[C@H]1CC[C@H]2[C@@H]3CC[C@@H]4C[C@H](O)CC[C@]4(C)[C@H]3C[C@H](O)[C@]12C` [deoxycholic acid], the “host toxicity in screen” value with HCT-8 cells [9] was “significant host toxicity”.

Regarding `c1ccc2[nH]ccc2c1` [indole], the “Cp sensitivity in AhR KO cells” value with C. parvum [10] is on record as “remained sensitive”. In the data set on Cp mitosome, the “Mitotracker staining of Cp mitosomes” value is on record as “significantly decreased Mitotracker staining”. Moreover, the “Cp growth recovery after washout, 2 x EC90” value with C. parvum [3] (ALI, treated 48 h at 2 x EC90 concentration) is listed as “no recovery”. In the data set with C. parvum [3] (ALI), the “time after washout to significant recovery in Cp growth” value is 2 days. Further, in the data set with C. parvum [3] (ALI, treated 48 h at EC90 concentration), the “Cp growth recovery after washout, EC90” value is listed as “Some growth recovery (though not significant)”. In addition, in the data set with C. parvum [3], the EC50 turned out to be 577 µM and the 90% effect concentration (EC90) came out at 1890 µM. Moreover, the median survival time in the data set on C. parvum [4] (50 mg/kg BID 7 days, vehicle 11 dpi) was found to be 17 dpi. For the same compound, the “Cp oocysts shed in feces” value in the data set with C. parvum [4] (50 mg/kg oral gavage twice daily 7 days, by 5 dpi) is on record as “no effect”. Moreover, the EC50 in the data set with C. parvum [2] (setting [13]) is 411 µM. In the data set with C. parvum [2] (setting [14]), the EC90 is 880 µM. For the same compound, in the data set on C. parvum [2] (EC90 concentrations), the “Cp infection, treatment started 4 hpi” value is “significantly inhibited Cp infection” and the “Cp growth, treatment 0 – 4 hpi only” value is “neither indole nor 7CNI inhibited Cp growth”. Further, the “Cp infection after pre-treatment of host cells” value with C. parvum [2] (EC90 concentrations, host cells pre-treated 20 h before infection) is listed as “did not affect subsequent Cp infection”. Besides, the EC90 with C. parvum [2] (read-out: EC90 for Cp, HCT-8 cells) came out at 877 µM. The “morphology of mature merozoites (1E12 labeling)” value with C. parvum [5] (22 h) is “did not observe any obvious morphological defects”. Further, the “time until which total number of Cp did not significantly differ from DMSO” value with C. parvum [5] (HCT-8, start of second round of merogony) is ~ 16 hpi. Besides, the “life cycle stage progression” value in the data set with C. parvum [5] is given as “delayed progression through sequential life cycle stages”. The “basal and stressed respiratory rate in HCT-8 WT and AhR KO cells” value in the data set on HCT-8 cells [11] (indole 0.5, 1, 2 mM, stressed = after FCCP and oligomycin) is “significantly impaired in a dose-dependent manner”. For the same compound, in the data set on HCT-8 cells [11] (indole 0.5, 1, 2 mM, 7CNI 0.25, 0.5, 1 mM, dose-dependent), the “basal and maximal levels of mitochondrial respiration (OCR)” value is on record as “significantly reduced”. In addition, in the data set on HCT-8 cells [11] (setting [15]), the “ATP production rate by glycolysis” value is listed as “remained similar”, the “ATP production rate by the mitochondria” value is “significant reduction”, the spare respiratory capacity result was “diminished” and the “total ATP production rate” value was “lower total ATP production rate”.

For the compound `C[C@H](CCC(=O)O)[C@H]1CC[C@H]2[C@@H]3CC[C@@H]4C[C@H](O)CC[C@]4(C)[C@H]3CC[C@]12C` [lithocholic acid], the “effect on Cp growth (Cp numbers relative to PBS control)” value in the data set with C. parvum [1] is listed as “significantly inhibited”. Moreover, the “host toxicity in screen” value in the data set on HCT-8 cells [9] is on record as “significant host toxicity”.

As to `CC[C@H]1/C=C/C=C/C[C@@H](C)[C@H](O)[C@@](C)(O)C(=O)[C@@H](C)[C@H](O)[C@@H](C)C(=O)[C@@H](C)[C@H](O)[C@@H](C)/C=C/C(=O)O[C@@H]2[C@H](C)[C@H](CC1)O[C@]1(CC[C@H](C)[C@H](C[C@@H](C)O)O1)[C@H]2C` [oligomycin, reference compound], in the data set with C. parvum [2] (Cryptosporidium parvum, read-out: Cp EC50, OxPhos inhibitors), the EC50 came out at 20.6 µM. Also, the “host cell toxicity at Cp-inhibitory levels” value in the data set with HCT-8 cells [6] is given as “not due to host cell toxicity”.

As to `CCCCC[C@H](O)/C=C/[C@H]1[C@H](O)CC(=O)[C@@H]1C/C=C\CCCC(=O)O` [prostaglandin E2], in the data set on HCT-8 cells [9], the “host toxicity in screen” value is “significant host toxicity”.

`Cc1ncc(CO)c(C=O)c1O` [pyridoxal hydrochloride]: the “effect on Cp growth (Cp numbers relative to PBS control)” value with C. parvum [1] is “significantly inhibited”. For the same compound, in the data set on C. parvum [2] (setting [13]), the EC50 is 213 µM. The “Fold selectivity (host EC50 divided by Cp EC50)” value in the data set on C. parvum [2] (HCT-8 cells) is listed as 44.6 fold.

In the case of fumaric, the “effect on Cp growth (Cp numbers relative to PBS control)” value in the data set with C. parvum [1] is on record as “impair growth”.

Turning to poly(I:C), the C. parvum load entry in the data set on C. parvum [12] was “reduced C. parvum load”.

With propionic, the “effect on Cp growth (Cp numbers relative to PBS control)” value in the data set on C. parvum [1] is “impair growth”.
